Results: paper PMC7869823 (Bioorganic & medicinal chemistry, 2020)
Values joined by “and” are separate entries in the source; they are usually repeats but may differ in a detail not shown here. Identical values can stand only once.

Columns and labels:
[1] = tested on: sea urchin NAADP receptor; assay: Sub-threshold receptor desensitization in sea urchin egg homogenates; format: biochemical; conditions: compared to NAADP
Summary of the method: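 Sea urchin egg homogenates were exposed to increasing sub-threshold concentrations of test compound or NAADP, and time-dependent desensitization was probed by subsequent addition of 1 μM NAADP. Ca2+ release was read as peak fluo-3 fluorescence. IC50 was derived from the concentration-response and compared with that of NAADP.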

[2] = target: sea urchin NAADP receptor; assay: Ca2+ release in sea urchin egg homogenates; format: biochemical; conditions: compared to NAADP
cultured human cells = conditions: low concentrations, microinjected; cited from earlier work
[3] = tested on: NAADP 23–24 kDa binding protein(s); conditions: cited from earlier work

Row | Structure (SMILES) | decrease in desensitization potency relative to NAADP [1] | EC50 relative to NAADP (fold greater / fold less potent as an agonist) [2] | Ca2+ release in cultured human cells (cultured human cells) | photolabeling of NAADP binding protein(s) [3]
1 | C#Cc1nc2c(N)ncnc2n1[C@@H]1O[C@H](COP(=O)(O)OP(=O)(O)OC[C@H]2O[C@@H]([n+]3cccc(C(=O)[O-])c3)[C@H](O)[C@@H]2O)[C@@H](O)[C@H]1OP(=O)(O)O [Compound 8, 8-Ethynyl-NAADP] | 86 fold and 90 fold | 89 fold and 90 fold |  | 
2 | C#Cc1nc2c(N)ncnc2n1[C@@H]1O[C@H](COP(=O)(O)OP(=O)(O)OC[C@H]2O[C@@H]([n+]3cc(N=[N+]=[N-])cc(C(=O)[O-])c3)[C@H](O)[C@@H]2O)[C@@H](O)[C@H]1OP(=O)(O)O [Compound 9, 5-N3-8-Ethynyl-NAADP] |  |  | elicit Ca^2+ release | specifically photolabel NAADP 23–24 kDa binding protein(s)
